The source made the active and inactive calls. The rule behind the calls is not given here.
Legend:
[1] = organism: Mus musculus; assay: activity in the mouse hotplate procedure; type: functional
[2] = tested on: Mus musculus; assay: The Narcotic-antagonistic activity the ability to reverse an ED50 dose of morphine when tested in mice by the tail-flick procedure at the dose of 10 mg/kg (s.c.); type: functional; settings: sc
Procedure, shortened: (§1)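 Mouse tail-flick antagonism assay: test agents given subcutaneously as hydrochloride salts of racemic mixtures, each at 30, 10, 3 and 1 mg/kg, against a subcutaneous ED50 dose of morphine. The read-out is percent inhibition, meaning reversal, of the morphine tail-flick response. Testing was performed by an outside laboratory (NIDA).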

[3] = tested on: Mus musculus; assay: The Narcotic-antagonistic activity the ability to reverse an ED50 dose of morphine when tested in mice by the tail-flick procedure at the dose of 1 mg/kg (s.c.); type: functional; settings: sc; procedure, shortened: as §1
[4] = tested on: Mus musculus; assay: The Narcotic-antagonistic activity the ability to reverse an ED50 dose of morphine when tested in mice by the tail-flick procedure at the dose of 30 mg/kg (s.c.); type: functional; settings: sc; procedure, shortened: as §1
[5] = tested on: Mus musculus; assay: The Narcotic-antagonistic activity the ability to reverse an ED50 dose of morphine when tested in mice by the tail-flick procedure at the dose of 3 mg/kg (s.c.); type: functional; settings: sc; procedure, shortened: as §1
[6] = tested on: Monkey; assay: Compound was tested for signs of opiate abstinence at 5 mg/kg dose in monkeys; No effect; type: functional, organism-based; set-up: dose 5 mg/kg; settings: Cercopithecidae
[7] = tested on: Mus musculus; assay: The ability to reverse an ED50 dose of morphine when tested in mice by the tail-flick procedure at the dose of 30 mg/kg (s.c.) value expressed as narcotic-antagonistic activity; type: functional; procedure, shortened: as §1
[8] = tested on: Mus musculus; assay: The ability to reverse an ED50 dose of morphine when tested in mice by the tail-flick procedure at the dose of 3 mg/kg (s.c.) value expressed as narcotic-antagonistic activity; type: functional; procedure, shortened: as §1
[9] = tested on: Mus musculus; assay: The ability to reverse an ED50 dose of morphine when tested in mice by the tail-flick procedure at the dose of 10 mg/kg (s.c.) value expressed as narcotic-antagonistic activity; type: functional; procedure, shortened: as §1
[10] = tested on: Mus musculus; assay: The ability to reverse an ED50 dose of morphine when tested in mice by the tail-flick procedure at the dose of 1 mg/kg (s.c.) value expressed as narcotic-antagonistic activity; type: functional; procedure, shortened: as §1

| Compound | ED50 [1] [mg/kg] | inhibition in vivo at 1 mg/kg [3] [%] | inhibition in vivo at 3 mg/kg [5] [%] | also measured |
| --- | --- | --- | --- | --- |
| CN(CC1CC1)C1C=C(c2ccccc2)c2ccccc2C1 (stereo unspecified) | > 50 | – | – | – |
| CN(CC1CC1)[C@@H]1Cc2ccccc2[C@@H](c2ccccc2)C1 | 9.1 | 60 | 100 | inhibition in vivo at 10 mg/kg [2]: 54%; inhibition in vivo at 30 mg/kg [4]: 0%; Activity [6]: inactive |
| CN(CC1CC1)[C@@H]1Cc2ccccc2[C@H](c2ccccc2)C1 | 6.3 | 75 | 100 | – |
| CN1CC[C@]23c4c5ccc(O)c4O[C@H]2[C@@H](O)C=C[C@H]3[C@H]1C5.CN1CC[C@]23c4c5ccc(O)c4O[C@H]2[C@@H](O)C=C[C@H]3[C@H]1C5.O=S(=O)(O)O | 1.2 | – | – | – |
| COc1ccc2c3c1O[C@H]1[C@@H](O)C=C[C@H]4[C@@H](C2)N(C)CC[C@@]341.O=S(=O)(O)O | 7.5 | – | – | – |
| C=CCN1CC[C@]23c4c5ccc(O)c4O[C@H]2C(=O)CC[C@@]3(O)[C@H]1C5.Cl [NALOXONE HYDROCHLORIDE] | – | – | – | AD50 [7]: 0.031 mg/kg; AD50 [8]: 0.031 mg/kg; AD50 [9]: 0.031 mg/kg; AD50 [10]: 0.031 mg/kg |

Source: ChEMBL document CHEMBL1122016, “Aminotetralins as narcotic antagonists. 2. Synthesis and opiate-related activity of 1-phenyl-3-aminotetralins” (1982)
